Test results published in ChEMBL document CHEMBL3046036, “Bioactivity of the fungal metabolite (8R,16R)-(-)-pyrenophorin on graminaceous plants” (J Agric Food Chem, 2005).
Activity calls are given as the source filed them. No cut-off for these calls is given here.

What was measured:
Avena sativa [1] = assay: Phytotoxicity against Avena sativa root growth at 20 degC and 12 hr photoperiod at 1000 uM; assay type: organism-based; conditions: in vivo
Triticum aestivum [2] = assay: Inhibition of Triticum aestivum (wheat) root growth at 20 degC and 12 hr photoperiod at > 51 uM; assay type: functional, organism-based
Avena sterilis [3] = assay: Inhibition of Avena sterilis root growth at 20 degC and 12 hr photoperiod at 31 to 50 uM; assay type: functional, organism-based
Method in brief: (§1)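 Pregerminated seeds were exposed in tubes to aqueous metabolite and kept in a growth chamber at 20 °C with a 12-h photoperiod. Main root length was measured after 120 h.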

Triticum aestivum [4] = assay: Inhibition of Triticum aestivum (wheat) seed germination at 20 degC at 200 uM (reference value: 0%); assay type: functional
Avena fatua [5] = assay: Inhibition of Avena fatua seed germination at 20 degC at 90 uM (reference value: 0%); assay type: functional
Avena sativa [6] = assay: Effect on chlorophyll content in Avena sativa assessed as chlorophyll dissipation rate at 20 degC and 12 hr photoperiod at 320 uM relative to control; assay type: ADME, organism-based; conditions: in vivo
Method in brief: (§2)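 Leaf sections were treated with 320 µM metabolite and incubated in the dark at 20 °C, with 16 tubes per treatment. Every 12 h, segments from one tube were split into four tubes and extracted in DMSO at 65 °C for 30 min. Extracts were read at A665, tissue was dried at 105 °C and weighed, and chlorophyll was expressed as A665 per g dry weight.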

Avena sterilis [7] = assay: Inhibition of Avena sterilis seed germination at 20 degC at 70 uM (reference value: 0%); assay type: functional
Avena sterilis [8] = assay: Inhibition of Avena sterilis root growth at 20 degC and 12 hr photoperiod at > 51 uM; assay type: functional, organism-based; method in brief: as §1
Avena fatua [9] = assay: Inhibition of Avena fatua seed germination at 20 degC at 80 uM (reference value: 0%); assay type: functional
Avena fatua [10] = assay: Inhibition of Avena fatua seed germination at 20 degC at 10 to 50 uM (reference value: 0%); assay type: functional
Avena fatua [11] = assay: Inhibition of Avena fatua seed germination at 20 degC at 320 uM (reference value: 0%); assay type: functional
Hordeum vulgare [12] = assay: Inhibition of Hordeum vulgare (barley) root growth at 20 degC and 12 hr photoperiod at 31 to 50 uM; assay type: functional, organism-based; method in brief: as §1
Hordeum vulgare [13] = assay: Phytotoxicity against Hordeum vulgare (barley) root growth at 20 degC and 12 hr photoperiod at 1000 uM; assay type: organism-based; conditions: in vivo
Hordeum vulgare [14] = assay: Inhibition of Hordeum vulgare (barley) seed germination at 20 degC at 60 uM (reference value: 0%); assay type: functional
Avena sativa [15] = assay: Inhibition of Avena sativa seed germination at 20 degC at 640 uM (reference value: 0%); assay type: functional
Hordeum vulgare [16] = assay: Enhancement of Hordeum vulgare (barley) root growth at 20 degC and 12 hr photoperiod at 10 to 30 uM; assay type: functional, organism-based; method in brief: as §1
Avena fatua [17] = assay: Inhibition of Avena fatua seed germination at 20 degC at 100 uM (reference value: 0%); assay type: functional
Hordeum vulgare [18] = assay: Inhibition of Hordeum vulgare (barley) seed germination at 20 degC at 10 to 50 uM (reference value: 0%); assay type: functional
Hordeum vulgare [19] = assay: Effect on chlorophyll content in Hordeum vulgare (barley) assessed as chlorophyll dissipation rate at 20 degC and 12 hr photoperiod at 320 uM relative to control; assay type: ADME, organism-based; conditions: in vivo; method in brief: as §2
Avena sterilis [20] = assay: Inhibition of Avena sterilis seed germination at 20 degC at 320 uM (reference value: 0%); assay type: functional
Triticum aestivum [21] = assay: Inhibition of Triticum aestivum (wheat) seed germination at 20 degC at 70 uM (reference value: 0%); assay type: functional
Avena fatua [22] = assay: Inhibition of Avena fatua root growth at 20 degC and 12 hr photoperiod at 31 to 50 uM; assay type: functional, organism-based; method in brief: as §1
Triticum aestivum [23] = assay: Enhancement of Triticum aestivum (wheat) root growth at 20 degC and 12 hr photoperiod at 10 to 30 uM; assay type: functional, organism-based; method in brief: as §1
Avena sativa [24] = assay: Inhibition of Avena sativa root growth at 20 degC and 12 hr photoperiod at 31 to 50 uM; assay type: functional, organism-based; method in brief: as §1
Avena sativa [25] = assay: Inhibition of Avena sativa seed germination at 20 degC at 200 uM (reference value: 0%); assay type: functional
Triticum aestivum [26] = assay: Inhibition of Triticum aestivum (wheat) seed germination at 20 degC at 10 to 50 uM (reference value: 0%); assay type: functional
Hordeum vulgare [27] = assay: Inhibition of Hordeum vulgare (barley) root growth at 20 degC and 12 hr photoperiod at > 51 uM; assay type: functional, organism-based; method in brief: as §1
Hordeum vulgare [28] = assay: Inhibition of Hordeum vulgare (barley) seed germination at 20 degC at 320 uM (reference value: 0%); assay type: functional
Avena sativa [29] = assay: Inhibition of Avena sativa seed germination at 20 degC at 100 uM (reference value: 0%); assay type: functional
Avena sativa [30] = assay: Inhibition of Avena sativa root growth at 20 degC and 12 hr photoperiod at > 51 uM; assay type: functional, organism-based; method in brief: as §1
Hordeum vulgare [31] = assay: Inhibition of Hordeum vulgare (barley) seed germination at 20 degC at 200 uM (reference value: 0%); assay type: functional
Triticum aestivum [32] = assay: Effect on chlorophyll content in Triticum aestivum (wheat) assessed as chlorophyll dissipation rate at 20 degC and 12 hr photoperiod at 320 uM relative to control; assay type: ADME, organism-based; conditions: in vivo; method in brief: as §2
Avena sativa [33] = assay: Inhibition of Avena sativa seed germination at 20 degC at 10 to 50 uM (reference value: 0%); assay type: functional
Triticum aestivum [34] = assay: Inhibition of Triticum aestivum (wheat) root growth at 20 degC and 12 hr photoperiod at 31 to 50 uM; assay type: functional, organism-based
Avena sativa [35] = assay: Inhibition of Avena sativa seed germination at 20 degC at 320 uM (reference value: 0%); assay type: functional

C[C@@H]1CCC(=O)/C=C/C(=O)O[C@H](C)CCC(=O)/C=C/C(=O)O1 [(8R,16R)-(-)-pyrenophorin]
Activity (Avena sativa [1]): Non-toxic | inhibition (Triticum aestivum [2]): Active | inhibition (Avena sterilis [3]): inactive | inhibition at 200 µM (Triticum aestivum [4]): 90.6% | inhibition at 90 µM (Avena fatua [5]): 87.8% | Ratio (Avena sativa [6]): 1.4 | inhibition at 70 µM (Avena sterilis [7]): 68.5% | inhibition (Avena sterilis [8]): Active | inhibition at 80 µM (Avena fatua [9]): 82% | inhibition (INH) (Avena fatua [10]): 0% | inhibition at 320 µM (Avena fatua [11]): 100% | inhibition (Hordeum vulgare [12]): inactive | Activity (Hordeum vulgare [13]): Non-toxic | inhibition at 60 µM (Hordeum vulgare [14]): 10.1% | inhibition at 640 µM (Avena sativa [15]): 100% | Activity (Hordeum vulgare [16]): Active | inhibition at 100 µM (Avena fatua [17]): 95.3% | inhibition (INH) (Hordeum vulgare [18]): 0% | Ratio (Hordeum vulgare [19]): 1.4 | inhibition at 320 µM (Avena sterilis [20]): 100% | inhibition at 70 µM (Triticum aestivum [21]): 67.8% | inhibition (Avena fatua [22]): inactive | Activity (Triticum aestivum [23]): Active | inhibition (Avena sativa [24]): inactive | inhibition at 200 µM (Avena sativa [25]): 95.6% | inhibition (INH) (Triticum aestivum [26]): 0% | inhibition (Hordeum vulgare [27]): Active | inhibition at 320 µM (Hordeum vulgare [28]): 100% | inhibition at 100 µM (Avena sativa [29]): 93.5% | inhibition (Avena sativa [30]): Active | inhibition at 200 µM (Hordeum vulgare [31]): 99% | Ratio (Triticum aestivum [32]): 1.4 | inhibition (INH) (Avena sativa [33]): 0% | inhibition (Triticum aestivum [34]): inactive | inhibition at 320 µM (Avena sativa [35]): 100%
